From PubChem
A selection: hits, their analogues and other compounds. The true share with any hit is near 3.1%.
KCNK9 inh: human KCNK9 channel inhibition; Q9NPC2; HEK293 KCNK9, FluxOR thallium flux fluorescence; active compounds read low; B-score at 10 µM; hit rate 1.2% among 310,000;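 active = ratio B-score over 3 SD below the library mean, with starting fluorescence within 5 SD of its mean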;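 also: negative B-score means less thallium flux so channel inhibition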
Target sequence (Q9NPC2 whole entry, looked up): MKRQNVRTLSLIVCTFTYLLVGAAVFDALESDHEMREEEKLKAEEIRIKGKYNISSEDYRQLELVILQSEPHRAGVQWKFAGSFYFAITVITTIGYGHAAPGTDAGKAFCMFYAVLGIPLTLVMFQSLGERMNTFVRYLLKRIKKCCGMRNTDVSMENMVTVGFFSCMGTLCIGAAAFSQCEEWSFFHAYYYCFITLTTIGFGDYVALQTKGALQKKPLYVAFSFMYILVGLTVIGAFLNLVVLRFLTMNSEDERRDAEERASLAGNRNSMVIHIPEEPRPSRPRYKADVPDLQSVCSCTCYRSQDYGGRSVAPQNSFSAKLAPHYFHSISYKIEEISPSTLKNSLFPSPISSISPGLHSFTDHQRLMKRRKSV
KCNQ1 block: human KCNQ1 channel inhibition. P51787. CHO-K1 KCNQ1, FluxOR thallium flux fluorescence; active compounds read high. B-score at 10 µM. hit rate 1.3% among 310,000. AID 2642;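 active = compounds whose thallium flux B-score, printed positive for inhibition, exceeds three library SD while starting fluorescence stays within three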;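 also: channel opened by potassium depolarization with thallium stimulus after 20 min compound exposure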
KCNQ1 pot: human KCNQ1 channel potentiation or activation | hit rate 0.35% among 310,000 | CHO-K1 KCNQ1, thallium flux FluxOR fluorescence; active compounds read high | B-score at 10 µM | P51787 | AID 2648;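 active = fluorescence ratio B-score, a plate-corrected score, at least three library SD, with initial intensity B-score within 5 SD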
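Schedule – 37 °C overnight plating, 90-min dark dye load, 20-min compound pretreatment · System – stable KCNQ1 CHO-K1 line · Probe or stimulus – thallium- and potassium-containing depolarizing buffer · Measured by – kinetic FluxOR fluorescence, 10 s baseline plus 110 s post-stimulus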
KCNK3 block: human KCNK3 channel inhibition, primary screen. B-score at 10 µM. hit rate 0.84% among 340,000. O14649. CHO-KCNK3 thallium flux, FluxOR fluorescence; active compounds read low;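 active = B-score under library mean minus 4 SD, starting fluorescence ratio at most library mean plus 5 SD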;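 also: more negative B-score means stronger inhibition of thallium flux through KCNK3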
hERG rescue: hERG (human) protection from proarrhythmic block; CHO-hERG, FluxOR thallium flux, dofetilide IC70 present; activation (rescue from dofetilide block), less the hit threshold, % at 10 µM; hit rate 0.51% among 310,000; AID 1511;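 active = activation above the mean of controls blocked by dofetilide plus 5 SD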;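 also: thallium influx through hERG after potassium depolarization seen as dye fluorescence rise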
KCNK9 block conf: human KCNK9 inhibitor confirmation. shares compounds with KCNK9 inh. HEK293 KCNK9 cells, FluxOR thallium flux fluorescence. hit rate 43% among 4,900. inhibition, % at 10 µM. AID 492992;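 active = thallium signal inhibited by more than 5 SD of the compound-free buffer control wells, on both duplicate plates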
Kir2-1 spec: selectivity of KCNK9 modulators against mouse Kir2.1 | shares compounds with KCNK9 inh | Kir2.1 cells, FluxOR thallium flux fluorescence | inhibition, % at 10 µM | hit rate 4% among 4,900;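 active = thallium signal drop more than 5 SD beyond the mean of the no-compound control wells, seen in both duplicate plates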;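 also: signal is fluorescence rise after thallium addition divided by baseline fluorescence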
KCNK9 uninduced: second counter-screen for KCNK9 modulators: effect in non-induced cells; shares compounds with KCNK9 inh; non-induced KCNK9-HEK293, FluxOR thallium flux; inhibition, % at 10 µM; hit rate 40% among 4,900; AID 492997;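 active = thallium signal drop beyond 5 SD of the untreated control mean, on both duplicate plates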
Numbers stand for hits; 0 = inactive; - = not tested or not shown.

SMILES	KCNK9 inh	KCNQ1 block	KCNQ1 pot	KCNK3 block	hERG rescue	KCNK9 block conf	Kir2-1 spec	KCNK9 uninduced
CC(N)C(=O)NC1C2C(=C(O)CC(O)C2O)C(=O)OC1(C)C(Cl)Cl (centres undefined)	-	-	-	0	-	-	-	-
FC(F)(F)c1cccc(-n2nnnc2C2(N3CCOCC3)CCCCC2)c1	-10	0	0	0	0	42%	0	35%
CSc1ncc(CN2CCCC(C(=O)c3sccc3C)C2)cn1 (centres undefined)	0	0	0	0	0	0	0	0
COc1ccc(CC2NCC(O)C2OC(C)=O)cc1 (centres undefined)	-	-	-	0	-	-	-	-
Cc1cccc(CC(c2cccc(C)c2)N(C)C)c1 (centres undefined)	-	-	-	0	-	-	-	-
CC(C)(C#CC(=O)O)OOC(c1ccccc1)(c1ccccc1)c1ccccc1	0	0	0	0	0	0	0	0
COc1ccccc1OCC(=O)N1CCCC(N(C)Cc2ccccc2)C1 (centres undefined)	0	0	0	0	0	-	-	-
CC12CCC3c4ccc(OC(=O)N(CCCl)CCCl)cc4CCC3C1CCC2O (centres undefined)	-	-	-	0	-	-	-	-
O=C(Nc1ccc2ccccc2c1)c1nn(C23CC4CC(CC(C4)C2)C3)cc1Br	0	0	0	0	0	0	0	0
C=CCN(CC=C)C(=O)CCN1CC1C (centres undefined)	-	-	-	0	-	-	-	-
Cc1cccc(CN2CCCC(C(=O)c3cccc(OC(C)C)c3)C2)n1 (centres undefined)	0	0	0	0	0	0	0	0
Cc1ccc(/C=C2\C(=O)NC(=S)N(c3ccc(F)cc3)C2=O)o1	0	0	0	0	0	-	-	-
Cc1nc(Cl)sc1C(=O)Nc1ccc2ccccc2c1	0	0	0	0	0	-	-	-
CC(C)(O)/C=C/C(=O)C(C)(O)C1C(O)CC2(C)C3CC=C4C(C=C(O)C(=O)C4(C)C)C3(C)C(=O)CC12C (centres undefined)	-	-	-	0	-	-	-	-
O=C(c1ccc2c(c1)OCO2)C1CCCN(Cc2c(F)cccc2Cl)C1 (centres undefined)	0	0	0	0	0	0	0	0
Oc1c(Br)c(Br)c(Br)c(Br)c1Br	-	-	-	0	-	-	-	-
COC[C@H]1OC(=O)c2coc3c2[C@@]1(C)C1=C(C3=O)[C@@H]2CCC(=O)[C@@]2(C)C[C@H]1OC(C)=O	-	-	-	0	-	-	-	-
COc1ccccc1N1CCN(C2CCCN(C(=O)COc3ccccc3Cl)C2)CC1 (centres undefined)	0	0	0	0	0	0	0	0
COc1cccc(C(=O)C2CCCN(Cc3ccc4nsnc4c3)C2)c1 (centres undefined)	0	0	0	0	0	0	0	0
O=C(c1cc(F)ccc1F)C1CCCN(Cc2cccc(Cl)c2)C1 (centres undefined)	0	0	0	0	0	0	0	0
Cc1ccc(CN2CCCC(C(=O)c3cccc(C(F)(F)F)c3)C2)o1 (centres undefined)	0	0	0	0	0	0	0	0
Cc1cc(C)cc(N2C(=O)/C(=C\c3ccc(N4CCN(C)CC4)o3)C(=O)NC2=S)c1	-9.1	10	0	0	0	55%	34%	70%
COc1ccc(C2=CC(c3ccc4c(c3)OCO4)c3c(c4ccccc4oc3=O)O2)cc1OC (centres undefined)	-	-	-	0	-	-	-	-
COc1cc(C)c(CN2CC=C(c3ccc(F)cc3)CC2)cc1C	0	0	0	0	0	0	0	0
Cc1ccc(CN2CCCC(C(=O)c3sccc3C)C2)o1 (centres undefined)	0	0	0	0	0	0	0	0
SMILES	KCNK9 inh	KCNQ1 block	KCNQ1 pot	KCNK3 block	hERG rescue	KCNK9 block conf	Kir2-1 spec	KCNK9 uninduced
Cc1ccccc1NS(=O)(=O)c1ccc(OCC(=O)N2CCN(C)CC2)cc1	0	0	0	0	0	0	0	0
COc1cc(CN2CCCC(C(=O)c3sccc3C)C2)cc(Cl)c1O (centres undefined)	0	0	0	0	0	0	0	0
COc1cccc2c1N=C1CCCC3CN(C(C)=O)CCC123 (centres undefined)	-	-	-	0	-	-	-	-
Cc1ccc2c(C)c3ccc4ccccc4c3c[n+]2c1	-	-	-	0	-	-	-	-
Cc1ccc(-c2cc(-c3ccccc3)cc(-c3ccccc3)[n+]2-c2ccc(C(=O)O)cc2)cc1	0	0	0	0	0	-	-	-
CSc1ccc(C(=O)C2CCCN(Cc3cnc(SC)nc3)C2)cc1 (centres undefined)	0	0	0	0	0	0	0	0
CCN(CC)c1ccc(CC2C(=O)N(C)C(=O)N(C)C2=O)cc1	0	0	0	0	0	0	0	0
CC(OC(=O)c1cn(C)c2ccccc12)C(=O)N(C)c1ccccc1 (centres undefined)	-	-	-	0	-	-	-	-
COC(=O)C1=C(c2cccc(C#N)c2)C[C@@H]2CC[C@H]1N2C(=O)N1CCCCC1	-	-	-	0	-	-	-	-
Oc1c(Br)cc(-c2ccccc2)cc1Br	-	-	-	0	-	-	-	-
CN(C)S(=O)(=O)c1cc(NC(=O)C[N+]23CCN(CC2)CC3)ccc1Cl	0	0	0	0	0	-	-	-
CCOP(=O)(CCP(=O)(OCC)OCC)OCC.C[CH2][Sn]([Cl])([Cl])[CH2]C	-	-	-	0	-	-	-	-
Clc1ccc(C(c2ccc(Cl)cc2)n2cc[n+](CC(OCc3ccc(Cl)cc3Cl)c3ccc(Cl)cc3Cl)c2)cc1 (centres undefined)	-	-	-	0	-	-	-	-
Oc1ccccc1-[n+]1c(-c2ccccc2)cc(-c2ccccc2)c(O)c1-c1ccccc1	-8.4	0	0	0	0	0	0	0
CCOP(=O)(C#CC(C)(C)C)C(C)(O)c1ccccc1 (centres undefined)	0	0	0	0	0	-	-	-
COc1cccc(C(=O)C2CCCN(Cc3ccc(F)cc3)C2)c1 (centres undefined)	0	0	0	0	0	0	0	0
O=C(c1ccc(Cl)cc1)C1CCCN(Cc2cccc3cccnc23)C1 (centres undefined)	0	0	0	0	0	0	0	0
CN1C(=O)NC(=O)C(N=Nc2ccc(Cl)cc2)C1=O (centres undefined)	-	-	-	0	-	-	-	-
CCCCn1c(=O)c(C(=O)Nc2ccccc2S(N)(=O)=O)c(O)c2ccccc21	0	0	0	0	0	-	-	-
Cc1ccsc1C(=O)C1CCCN(Cc2cc3ccccc3o2)C1 (centres undefined)	0	0	0	0	0	0	0	0
Cc1ccsc1C(=O)C1CCCN(Cc2cccc(-n3cccn3)c2)C1 (centres undefined)	0	0	0	0	0	0	0	0
O=P(O)(Oc1ccccc1)c1ccccc1	-	-	-	0	-	-	-	-
COC1=C(C)C(=O)C2=C(C1=O)C(CO)N1C(C#N)C3CC4C(C1C2N1CCOC41)N3C (centres undefined)	-	-	-	0	-	-	-	-
COC(=O)C1=C(C(=O)OC)SC2(S1)C(C(=O)OC)=C(C(=O)OC)Sc1c2ssc1=O	-	-	-	0	-	-	-	-
